Tests used:
Acetylcholinesterase = Acetylcholinesterase (Electrophorus electricus, UniProt O42275); assay: Inhibition of electric eel AChE using acetylthiocholine iodide as substrate incubated for 15 mins by Ellman's method
Outline: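 Ellman spectrophotometric assay: electric eel AChE 0.05 U/mL final, acetylthiocholine iodide 1 mmol/L, phosphate buffer pH 8.0, range of compound concentrations.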

[1] = Inhibition of rat serum BuChE at 50 uM using butyrylthiocholine iodide as substrate incubated for 15 mins by Ellman's method relative to control; details: 0.25 h
Outline: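 Ellman method with 25% rat serum as BuChE source, butyrylthiocholine iodide 1 mmol/L, phosphate buffer pH 7.4, absorbance at 405 nm. Compounds tested at 50 µM. […] Triplicate wells.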

[2] = Antioxidant activity assessed as trolox equivalents of AAPH radical scavenging activity at 5 uM preincubated for 15 mins followed by AAPH addition measured every 60 sec for 90 mins by ORAC-FL assay; assay type: functional
Outline: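 Peroxyl radicals generated by AAPH (12 mM final) at 37 °C in phosphate buffer pH 7.4 with fluorescein (150 nM final). Sample and fluorescein were preincubated 15 min before AAPH addition. Fluorescence (ex 485/em 535 nm) was read every 60 s for 90 min.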

[3] = biological target: Amyloid-beta precursor protein (Homo sapiens) (UniProt P05067); assay: Inhibition of self-induced aggregation of amyloid beta (1-42) (unknown origin) at 25 uM after 24 hrs by thioflavin T fluorescence-based fluorimetric method relative to control
Chain of Amyloid-beta precursor protein (Homo sapiens) (P05067 whole entry): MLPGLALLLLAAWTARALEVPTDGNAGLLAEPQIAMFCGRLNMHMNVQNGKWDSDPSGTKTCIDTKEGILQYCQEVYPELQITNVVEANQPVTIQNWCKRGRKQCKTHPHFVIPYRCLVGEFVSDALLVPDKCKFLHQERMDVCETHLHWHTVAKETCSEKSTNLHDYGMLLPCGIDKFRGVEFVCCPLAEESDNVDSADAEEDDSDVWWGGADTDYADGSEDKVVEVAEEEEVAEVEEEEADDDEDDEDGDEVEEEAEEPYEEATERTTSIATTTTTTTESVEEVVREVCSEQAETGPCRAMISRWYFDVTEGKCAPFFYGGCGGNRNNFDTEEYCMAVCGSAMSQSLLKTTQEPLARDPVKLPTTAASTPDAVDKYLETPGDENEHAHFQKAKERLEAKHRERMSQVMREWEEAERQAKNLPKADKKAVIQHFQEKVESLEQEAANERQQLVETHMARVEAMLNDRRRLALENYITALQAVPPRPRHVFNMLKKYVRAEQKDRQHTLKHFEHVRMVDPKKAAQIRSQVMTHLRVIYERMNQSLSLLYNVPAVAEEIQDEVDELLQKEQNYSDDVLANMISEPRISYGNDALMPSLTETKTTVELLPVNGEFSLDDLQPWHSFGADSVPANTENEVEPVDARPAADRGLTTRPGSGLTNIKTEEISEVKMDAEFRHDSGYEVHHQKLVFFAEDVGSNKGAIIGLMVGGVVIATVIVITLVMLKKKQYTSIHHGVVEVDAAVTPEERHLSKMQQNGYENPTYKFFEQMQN
Outline: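 Aβ1-42 was pretreated in HFIP, dried and stocked in DMSO. Aβ1-42 (25 µM final) was incubated with compound (25 µM final) in 50 mM phosphate buffer pH 7.4 at 37 °C for 24 h. 5 µM ThT in 50 mM glycine-NaOH pH 8.5 was then added. Fluorescence was read at ex 446/em 490 nm. Inhibition = (1−IFi/IFc)×100 after background subtraction, in triplicate.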

[4] = Inhibition of Cu2+-mediated aggregation of amyloid beta (1-42) (unknown origin) at 25 uM after 24 hrs by thioflavin T fluorescence-based fluorimetric method relative to control; assay type: functional
Outline: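 HFIP-pretreated Aβ1-42 (25 µM) was incubated with Cu2+ (25 µM), with or without compound (25 µM final), in 20 mM HEPES/150 mM NaCl pH 6.6 at 37 °C for 24 h. 5 µM ThT in 50 mM glycine-NaOH pH 8.5 was then added. Fluorescence was read at ex 446/em 490 nm. Percent inhibition was taken versus no-inhibitor control after background subtraction, in triplicate.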

[5] = biological target: T1, Amine oxidase [flavin-containing] A (Homo sapiens, UniProt P21397); assay: Inhibition of recombinant human MAO-A expressed in baculovirus infected High 5 insect cells at 10 uM using kynuramine as substrate incubated for 30 mins by spectrofluorometric method relative to control; details: 0.5 h
T1 sequence (P21397 whole entry): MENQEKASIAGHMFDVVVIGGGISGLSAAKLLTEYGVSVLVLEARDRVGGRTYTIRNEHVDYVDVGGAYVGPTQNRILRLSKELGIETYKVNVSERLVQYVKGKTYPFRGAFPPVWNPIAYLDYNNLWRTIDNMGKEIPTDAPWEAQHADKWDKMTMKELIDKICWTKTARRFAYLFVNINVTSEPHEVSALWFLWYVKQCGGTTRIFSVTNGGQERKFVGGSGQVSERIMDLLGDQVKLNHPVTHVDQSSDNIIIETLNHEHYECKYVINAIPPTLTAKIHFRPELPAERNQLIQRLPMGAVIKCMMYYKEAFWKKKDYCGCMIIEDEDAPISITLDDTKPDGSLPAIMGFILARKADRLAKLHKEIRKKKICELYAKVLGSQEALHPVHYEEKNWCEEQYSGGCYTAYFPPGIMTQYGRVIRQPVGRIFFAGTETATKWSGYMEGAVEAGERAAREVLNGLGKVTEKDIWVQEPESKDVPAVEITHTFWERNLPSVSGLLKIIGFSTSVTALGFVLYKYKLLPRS
Outline: (§1)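 Recombinant human MAO-A or MAO-B (7.5 µg/mL) with kynuramine substrate in 100 mM potassium phosphate pH 7.4 (KCl-isotonic), <4% DMSO, 30 min at 37 °C. Stopped with 2 N NaOH. 4-Hydroxyquinoline was measured fluorometrically (ex 310/em 400 nm) against a calibration curve. Single-point inhibition at 10 µM. IC50 from six-concentration sigmoidal curves, triplicate. SI = IC50(MAO-A)/IC50(MAO-B).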

[6] = biological target: T2, Amine oxidase [flavin-containing] B (Homo sapiens, UniProt P27338); assay: Inhibition of recombinant human MAO-B expressed in baculovirus infected High 5 insect cells 10 uM using kynuramine as substrate incubated for 30 mins by spectrofluorometric method relative to control; details: 0.5 h; outline: as §1
T2 sequence (P27338 whole entry): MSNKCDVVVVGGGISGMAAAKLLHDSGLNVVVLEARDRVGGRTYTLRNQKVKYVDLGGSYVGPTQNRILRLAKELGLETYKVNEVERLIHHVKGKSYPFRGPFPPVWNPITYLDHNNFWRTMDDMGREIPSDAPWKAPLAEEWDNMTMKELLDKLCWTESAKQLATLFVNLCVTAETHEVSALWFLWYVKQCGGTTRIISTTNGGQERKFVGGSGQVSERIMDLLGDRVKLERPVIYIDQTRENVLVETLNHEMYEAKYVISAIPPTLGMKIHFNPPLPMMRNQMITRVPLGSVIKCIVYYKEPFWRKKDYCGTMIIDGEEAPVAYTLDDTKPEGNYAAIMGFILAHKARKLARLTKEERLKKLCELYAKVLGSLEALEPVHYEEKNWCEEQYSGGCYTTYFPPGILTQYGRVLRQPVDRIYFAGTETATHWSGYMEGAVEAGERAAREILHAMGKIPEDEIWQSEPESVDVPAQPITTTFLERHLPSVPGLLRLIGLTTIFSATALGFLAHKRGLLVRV

[7] = biological target: T2, Amine oxidase [flavin-containing] B; assay: Inhibition of recombinant human MAO-B expressed in baculovirus infected High 5 insect cells using kynuramine as substrate incubated for 30 mins by spectrofluorometric method; assay type: cell-based
Homo sapiens = species on record: Homo sapiens; assay: Selectivity index, ratio of IC50 for recombinant human MAO-A expressed in baculovirus infected High 5 insect cells to IC50 for recombinant human MAO-B expressed in baculovirus infected High 5 insect cells
Outline: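 Recombinant human MAO-A or MAO-B (7.5 µg/mL) with kynuramine substrate in 100 mM potassium phosphate pH 7.4 (KCl-isotonic), <4% DMSO, 30 min at 37 °C. Stopped with 2 N NaOH. Single-point inhibition at 10 µM. IC50 from six-concentration sigmoidal curves, triplicate. SI = IC50(MAO-A)/IC50(MAO-B).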

[8] = Inhibition of rat serum BuChE using butyrylthiocholine iodide as substrate incubated for 15 mins by Ellman's method
Outline: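 Rat serum BuChE (25% serum) by Ellman method, butyrylthiocholine iodide 1 mmol/L, phosphate buffer pH 7.4, read at 405 nm. Compound concentrations varied, each in triplicate.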

[9] = biological target: T1, Amine oxidase [flavin-containing] A; assay: Inhibition of recombinant human MAO-A expressed in baculovirus infected High 5 insect cells using kynuramine as substrate incubated for 30 mins by spectrofluorometric method

Chain of Acetylcholinesterase (O42275 whole entry): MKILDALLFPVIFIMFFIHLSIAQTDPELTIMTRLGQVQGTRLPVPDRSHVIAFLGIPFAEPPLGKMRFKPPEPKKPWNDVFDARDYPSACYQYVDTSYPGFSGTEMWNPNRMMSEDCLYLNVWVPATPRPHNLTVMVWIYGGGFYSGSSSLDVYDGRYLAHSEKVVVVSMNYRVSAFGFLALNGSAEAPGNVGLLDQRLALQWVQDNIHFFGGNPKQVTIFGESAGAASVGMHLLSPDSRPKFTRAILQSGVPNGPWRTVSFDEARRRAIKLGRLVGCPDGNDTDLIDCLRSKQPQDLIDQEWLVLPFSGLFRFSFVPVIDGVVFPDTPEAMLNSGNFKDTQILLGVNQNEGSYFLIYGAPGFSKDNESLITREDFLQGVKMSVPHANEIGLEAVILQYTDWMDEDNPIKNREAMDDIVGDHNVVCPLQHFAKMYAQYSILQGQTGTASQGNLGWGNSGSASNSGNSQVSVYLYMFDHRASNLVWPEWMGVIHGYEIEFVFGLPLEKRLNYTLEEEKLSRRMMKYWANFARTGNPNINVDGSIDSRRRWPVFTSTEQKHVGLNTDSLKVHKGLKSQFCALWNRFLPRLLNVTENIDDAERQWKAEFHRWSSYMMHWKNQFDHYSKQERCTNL

| Structure (SMILES) | IC50 (Acetylcholinesterase) [µM] | inhibition (INH) [1] [%] | Activity [2] [µMequiv/µM] | inhibition [3] [%] | inhibition [4] [%] | inhibition at 10 µM [5] [%] | inhibition at 10 µM [6] [%] | IC50 [7] [µM] | Ratio IC50 (Homo sapiens) | IC50 [8] [µM] | IC50 [9] [µM] |
| --- | --- | --- | --- | --- | --- | --- | --- | --- | --- | --- | --- |
| CN(C)c1ccc(/C=C/C(=O)c2ccc(OC(=O)N3CCN(Cc4ccccc4)CC3)cc2O)cc1 | 21.4 | < 10 | 3.51 | 89.4 | 94.2 | 42.1 | 41.6 |  |  |  |  |
| CCN(CC)C(=O)Oc1ccc(C(=O)/C=C/c2ccc(N(C)C)cc2)c(O)c1 | 17.2 | < 10 | 2.2 | 76.7 | 49 | 24.4 |  | 3.5 |  |  |  |
| CCN(C)C(=O)Oc1ccc(C(=O)/C=C/c2ccc(N(C)C)cc2)c(O)c1 | 14.3 | < 10 | 3.14 | 98 | 88 | 25.9 |  | 2.1 | > 4.76 |  |  |
| CCN(C)C(=O)Oc1cccc([C@H](C)N(C)C)c1 [RIVASTIGMINE] |  |  |  |  |  |  |  |  |  | 2.86 |  |
| O=C(/C=C/c1ccc(N2CCOCC2)cc1)c1ccc(OC(=O)N2CCCC2)cc1O | 63.5 | < 10 | 0.51 | 44.4 | 48.9 | 15.2 |  | 0.71 | > 14.1 |  |  |
| CN(C)c1ccc(/C=C/C(=O)c2ccc(OC(=O)N3CCCC3)cc2OC(=O)N2CCCC2)cc1 | 30 | < 10 | 2.45 | 48 | 26.3 | 25.2 | 34.6 |  |  |  |  |
| CCN1CCN(C(=O)Oc2ccc(C(=O)/C=C/c3ccc(N(C)C)cc3)c(O)c2)CC1 | 8.62 | < 10 | 2.54 | 83.2 | 89.2 | 42.5 | 30 |  |  |  |  |
| CN(C)c1ccc(/C=C/C(=O)c2ccc(OC(=O)N3CCCCC3)cc2OC(=O)N2CCCCC2)cc1 | 32.4 | < 10 | 2.41 | 38 | 23.8 | 17 | 30.1 |  |  |  |  |
| O=C(/C=C/c1ccc(N2CCCC2)cc1)c1ccc(OC(=O)N2CCCC2)cc1O | 14.1 | < 10 | 0.35 | 44.4 | 48.9 | 15.2 |  | 0.71 |  |  |  |
| CCN(CC)c1ccc(/C=C/C(=O)c2ccc(OC(=O)N3CCCC3)cc2O)cc1 | 11.7 | < 10 | 1.02 | 67.8 | 67.1 | 21 |  | 6.7 |  |  |  |
| O=C(/C=C/c1ccc(N2CCCCC2)cc1)c1ccc(OC(=O)N2CCCC2)cc1O | 10.6 | < 10 | 1.2 | 57.2 | 59.8 | 19.6 |  | 0.78 |  |  |  |
| CN(C)C(=O)Oc1ccc(C(=O)/C=C/c2ccc(N(C)C)cc2)c(O)c1 | 32.6 | < 10 | 2.62 | 90.8 | 77.9 |  |  | 2.48 | 4.11 |  | 10.2 |
| CN(C)C(=O)Oc1ccc(C(=O)/C=C/c2ccc(N(C)C)cc2)c(OC(=O)N(C)C)c1 | > 100 | < 10 | 2.16 | 34.7 | 56.2 | 34.6 | 5.1 |  |  |  |  |
| CN(C)c1ccc(/C=C/C(=O)c2ccc(OC(=O)N3CCOCC3)cc2O)cc1 | 8.01 | < 10 | 2.04 | 83.6 | 79.7 | 34.6 | 42.3 |  |  |  |  |
| CN(C)c1ccc(/C=C/C(=O)c2ccc(OC(=O)N3CCCCC3)cc2O)cc1 | 6.9 | < 10 | 2.51 | 70.2 | 73.9 | 27.8 | 31.1 |  |  |  |  |
| CN1CCN(C(=O)Oc2ccc(C(=O)/C=C/c3ccc(N(C)C)cc3)c(O)c2)CC1 | 11.9 | < 10 | 2.08 | 87.9 | 75.5 | 49.5 | 25.1 |  |  |  |  |
| COc1cc(/C=C/C(=O)CC(=O)/C=C/c2ccc(O)c(OC)c2)ccc1O |  |  |  |  | 67.2 |  |  |  |  |  |  |
| CN(C)c1ccc(/C=C/C(=O)c2ccc(OC(=O)N3CCOCC3)cc2OC(=O)N2CCOCC2)cc1 | 58 | < 10 | 1.85 | 33.3 | 41.4 | 15 | 40.2 |  |  |  |  |
| CN(C)c1ccc(/C=C/C(=O)c2ccc(O)cc2O)cc1 | 78.2 | < 10 | 2 | 77.7 | 60.1 |  |  | 0.31 | 13.4 |  | 4.06 |

Source: ChEMBL document CHEMBL3875206, “Design, synthesis and biological evaluation of 4'-aminochalcone-rivastigmine hybrids as multifunctional agents for the treatment of Alzheimer's disease” (Bioorg Med Chem, 2017)
